Experiments:
[1] = Stability in potassium phosphate buffer at pH 7.4 up to 4 hrs; format: physicochemical; settings: pH 7.4, 4 h
Method in brief: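 Negative control run under the blood-incubation conditions but in 50 mM potassium phosphate buffer, pH 7.4, instead of blood. Genistein glucuronides (G-7-G plus G-4′-G, with aglycone) or sulfates (G-7-S plus G-4′-S, with aglycone) held at 37°C in a shaking water bath up to 4 h. Sampled at 0, 60, 120 and 240 min and read by UPLC-MS/MS.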

[2] = Drug transport in human Caco2 cells assessed as basolateral excretion of compound treated with genistein at 10 uM after 4 hrs by UPLC-MS/MS analysis in presence of BCRP inhibitor Ko143; format: ADME, cell-based; settings: caco-2, 4 h
Method in brief: (§1)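 Caco-2 TC7 monolayers on 3 μm polycarbonate inserts, used 19–22 days post-seeding (TEER ≥460 Ω/cm2). Genistein 2 or 10 μM in HBSS pH 7.4 applied apically, ±5 μM Ko143 apically; sampling both sides at 0–4 h hourly with replacement, triplicate. Genistein and four conjugates plus intracellular amounts at 4 h by UPLC-MS/MS; mass balance versus dose added.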

[3] = system: Blood; assay: Stability in Wistar rat blood at 3 uM up to 4 hrs by UPLC-MS/MS analysis; format: ADME, tissue-based
Method in brief: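 Genistein glucuronide mixture (G-7-G plus G-4′-G, 3 μM) with 3.8 μM genistein incubated in fresh rat whole blood, 37°C shaking water bath. Sampled at 0, 60, 120 and 240 min. Reaction stopped with acetonitrile containing daidzein internal standard. Genistein and conjugates quantified by UPLC-MS/MS using multiple reaction monitoring. n = 3.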

[4] = Drug transport in human Caco2 cells assessed as basolateral excretion of compound treated with genistein at 2 uM after 4 hrs by UPLC-MS/MS analysis in presence of BCRP inhibitor Ko143; format: ADME, cell-based; settings: caco-2, 4 h; method in brief: as §1

Stability [1]: Stable | Drug transport [2]: Active | Stability [3]: Stable | Drug transport [4]: Active
SMILES: O=c1c(-c2ccc(O)cc2)coc2cc(OS(=O)(=O)O)cc(O)c12
